Experimental data: ChEMBL document CHEMBL3351942, “Rexinoids isolated from Sophora tonkinensis with a gene expression profile distinct from the synthetic rexinoid bexarotene” (J Nat Prod, 2014)
Activity calls are given as the source filed them. The calls are words filed in the database; no cut-off is given here.

Tests used:
Type in all cases: cell-based
[1] = Activation of LXR in mouse C2C12 cells assessed as induction of ApoD mRNA expression at 10 uM after 24 hrs in presence of T0901317 by quantitative RT-PCR analysis
Outline: (§1)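 C2C12 myoblasts grown in DMEM/10% FBS, differentiated at confluence in 2% horse serum, medium changed every other day for 5 days; myotubes treated 24 h with or without T0901317 (1 μM). Total RNA, DNase-treated, oligo(dT) RT from 0.5 μg, SYBR green qPCR; normalized to β-actin (delta-delta Ct), fold over vehicle; mean ± SD of four determinants, one of two experiments.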

[2] = Activation of LXR in mouse C2C12 cells assessed as induction of ABCA1 mRNA expression at 10 uM after 24 hrs by quantitative RT-PCR analysis; outline: as §1
[3] = molecular target: T1, Retinoic acid receptor alpha (Homo sapiens) (UniProt P10276); test: Activation of human RAR-alpha expressed in HEK293 cells coexpressing with tk-betaRE-Luc after 24 hrs by luciferase reporter gene assay
T1 sequence (whole entry): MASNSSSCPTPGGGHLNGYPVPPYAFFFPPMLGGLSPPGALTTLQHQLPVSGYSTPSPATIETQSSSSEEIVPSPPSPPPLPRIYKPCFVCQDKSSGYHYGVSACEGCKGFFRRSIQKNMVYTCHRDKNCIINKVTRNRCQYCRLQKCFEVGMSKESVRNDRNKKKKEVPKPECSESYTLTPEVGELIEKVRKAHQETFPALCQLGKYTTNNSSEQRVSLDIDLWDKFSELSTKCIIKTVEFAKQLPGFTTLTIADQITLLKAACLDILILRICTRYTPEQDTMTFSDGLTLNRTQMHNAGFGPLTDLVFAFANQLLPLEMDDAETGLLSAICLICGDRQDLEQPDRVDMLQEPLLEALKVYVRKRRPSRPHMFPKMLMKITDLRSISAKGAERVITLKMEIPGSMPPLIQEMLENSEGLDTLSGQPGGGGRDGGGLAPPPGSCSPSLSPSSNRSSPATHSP
Outline: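 Calcium phosphate transfection of HEK293 cells with 30 ng pCMX-hRAR-α, 120 ng tk-βRE-Luc and 30 ng pCMX-β-gal plus carrier pUC18 (600 ng DNA per well). Cells were washed 8 h later and incubated with compound in 10% FBS medium. Luciferase was normalized to β-galactosidase; triplicate or quadruplicate, representative of three experiments.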

F9 = test: Activation of RAR/RXR heterodimer in mouse F9 cells assessed as increase in CYP26A1 mRNA level at 10 uM by quantitative RT-PCR analysis
Outline: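 F9 teratocarcinoma cells on 0.2% gelatin-coated dishes in DMEM/10% FBS; 24 h exposure with or without atRA (0.1 μM). CYP26A1 mRNA by qRT-PCR normalized to β-actin, fold vs vehicle; means ± SD of three determinants, one of three experiments; ANOVA/Bonferroni.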

[4] = molecular target: T2, Oxysterols receptor LXR-alpha (Homo sapiens) (UniProt Q13133); test: Activation of human LXR-alpha expressed in HEK293 cells coexpressing with pGL4.1-DR4-Luc after 24 hrs by luciferase reporter gene assay
T2 sequence (whole entry): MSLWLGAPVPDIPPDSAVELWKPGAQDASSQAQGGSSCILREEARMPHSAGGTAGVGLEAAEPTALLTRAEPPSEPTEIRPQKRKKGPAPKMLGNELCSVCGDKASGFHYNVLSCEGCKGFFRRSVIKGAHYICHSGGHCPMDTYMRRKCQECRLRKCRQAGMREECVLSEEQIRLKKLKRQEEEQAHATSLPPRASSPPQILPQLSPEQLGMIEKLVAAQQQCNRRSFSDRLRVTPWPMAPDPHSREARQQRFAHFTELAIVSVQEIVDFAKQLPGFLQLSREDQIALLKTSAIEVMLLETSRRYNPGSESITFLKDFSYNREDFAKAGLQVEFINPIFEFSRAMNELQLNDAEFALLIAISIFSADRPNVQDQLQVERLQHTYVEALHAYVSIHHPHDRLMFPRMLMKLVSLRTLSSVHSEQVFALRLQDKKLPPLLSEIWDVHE

[5] = Activation of LXR in mouse C2C12 cells assessed as induction of ApoE mRNA expression at 10 uM after 24 hrs in presence of T0901317 by quantitative RT-PCR analysis; outline: as §1
[6] = Activation of LXR in mouse C2C12 cells assessed as induction of FAS mRNA expression at 10 uM after 24 hrs in presence of T0901317 by quantitative RT-PCR analysis; outline: as §1
RAW264.7 = test: Activation of RXR/LXR heterodimer in mouse RAW264.7 cells assessed as increase in ABCA1 protein level at 10 uM after 24 hrs by Western blotting analysis
[7] = molecular target: T3, Peroxisome proliferator-activated receptor delta (Mus musculus) (UniProt P35396); test: Activation of PPARdelta in mouse C2C12 cells assessed as induction of FABP3 mRNA expression at 10 uM after 24 hrs in presence of GW501516 by quantitative RT-PCR analysis
T3 sequence (whole entry): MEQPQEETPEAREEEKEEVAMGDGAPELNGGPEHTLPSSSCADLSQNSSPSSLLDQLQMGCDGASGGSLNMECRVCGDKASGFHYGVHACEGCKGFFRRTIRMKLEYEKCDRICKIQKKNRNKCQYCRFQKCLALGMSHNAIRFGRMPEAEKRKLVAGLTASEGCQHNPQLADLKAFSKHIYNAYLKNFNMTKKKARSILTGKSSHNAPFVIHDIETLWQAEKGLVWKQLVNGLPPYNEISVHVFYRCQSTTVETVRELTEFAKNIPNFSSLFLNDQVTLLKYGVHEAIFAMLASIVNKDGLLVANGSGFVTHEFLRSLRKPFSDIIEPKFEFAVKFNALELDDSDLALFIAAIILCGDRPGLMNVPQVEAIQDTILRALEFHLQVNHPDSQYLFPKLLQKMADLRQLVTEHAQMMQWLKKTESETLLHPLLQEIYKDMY
Outline: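 Differentiated C2C12 myotubes (2% horse serum, 5 days) exposed 24 h with or without PPARδ agonist GW501516 (1 μM). mRNA quantified by SYBR green real-time RT-PCR, normalized to β-actin by delta-delta Ct, and expressed as fold induction vs vehicle; means ± SD of four determinants from one of two independent experiments; one-way ANOVA with Bonferroni.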

[8] = Activation of LXR in mouse C2C12 cells assessed as induction of LPL mRNA expression at 10 uM after 24 hrs by quantitative RT-PCR analysis
3T3-L1 = test: Activation of PPARgamma/RXR heterodimer in mouse 3T3-L1 cell assessed as induction of adipogenesis at 10 uM after 6 days by Oil red O-staining
Outline: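 3T3-L1 cells grown to confluence, 2 days later induced 48 h with 10% FBS, 5 μg/mL insulin, 0.25 μM dexamethasone, 0.5 mM IBMX, then 48 h insulin-only medium; compounds in DMSO added to postdifferentiation medium for 4 days. Formalin-fixed (10%, 1 h, RT), stained with Oil red O, washed, visualized.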

Activity [3]: inactive | Activity [4]: inactive | Activity [7]: Active
Compound: CC(C)=CCc1cc([C@@H]2CC(=O)c3ccc(O)c(CC=C(C)C)c3O2)cc2c1OC(C(C)(C)O)C2 (stereo partly specified)
Activity [1]: inactive | Activity [2]: Active | Activity (F9): Active | Activity [5]: Active | Activity [6]: inactive | Activity (RAW264.7): Active | Activity [8]: Active | Activity (3T3-L1): Active
